# MLL AF4-AF9 inh – MLL-AF4/AF9 protein interaction inhibition. P42568. 350,000 compounds, 0.47% hits. inhibition, % at 10 µM. AlphaScreen, biotin-AF4 peptide binding to FLAG-AF9;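 active means every replicate reaching a set inhibition limit, whatever the replicate mean, cut at about 25% in these data; inconclusive means mean inhibition reaches that limit but some replicates miss it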;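 further: 0% = plate neutral control median and 100% = total signal loss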
# GSIS activator – primary screen for activators of insulin secretion dependent on glucose, INS-1E cells, GLuc reporter luminescence. INS-1E GLuc reporter insulin secretion, 2-3 h. AID 743287. activation, % at 16.6 µM. 370,000 compounds, 0.61% hits;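 active means lowest replicate activation of at least 40%, so every replicate reaches that level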;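 further: 0% = median of neutral control wells and 100% = median of IBMX positive control wells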
# E-sel inducer – E-selectin induction on HUVECs | P16581 | HUVEC E-selectin immunofluorescence imaging; normalized: neutral wells 0, TNF-alpha wells 100 | activation, % at 7.58 µM | 260,000 compounds, 0.37% hits;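 active means mean E-selectin-positive cell signal at least 10% of the positive control, reached in at least 60% of replicates, without over 20% cell loss; inconclusive means no rule given, readout overlaps actives, possibly toxicity-flagged; inactive means the rest, including those meeting only one limit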
#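 Read-out: % PE-positive cells | Test system: HUVEC | Doses: One compound dose added by pin transfer | Buffer or medium: EGM-2 over gelatin coat | Signal: Immunofluorescence imaging | Benchmarks: TNF-alpha, DMSO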
# Ecoli rRNA inh – selective bacterial rRNA inhibition in E. coli | E. coli WT GFP vs humanized-ribosome RFP mutants, fluorescence, 24 h; stronger effect = lower value; DMSO median 0, no signal -100 | GFP signal change (wild-type ribosome), % (no concentration beside the values) | 350,000 compounds, 1.6% hits;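 active means significant combined selectivity score with lowered wild-type GFP, culture density cut under 30%, mutant RFP and density less affected; inactive means any of these conditions unmet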
# RAD52 inh – blocks human RAD52 DNA annealing. inhibition, % at 18.7 µM. recombinant RAD52 DNA annealing, FRET fluorescence. 360,000 compounds, 0.46% hits. P43351;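 active means every replicate showing at least 50% inhibition; inconclusive means mean inhibition at least 50% but not in every replicate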
# RAD54 inh – RAD54 (human) branch migration inhibition | RAD54 Holliday junction branch migration, FAM/BHQ fluorescence | inhibition, % at 10.4 µM | 360,000 compounds, 0.14% hits;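 active means mean normalized replicate activity at least 40 and at least half of replicates scoring 40 or more; inconclusive means only one of the two criteria met; inactive means mean below 40 and under half of replicates reaching 40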;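 further: 0% = median of neutral control wells and 100% = median of positive control wells; inhibitors cause a drop in the FAM fluorescence signal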
# Target sequence (Q92698 whole entry, looked up): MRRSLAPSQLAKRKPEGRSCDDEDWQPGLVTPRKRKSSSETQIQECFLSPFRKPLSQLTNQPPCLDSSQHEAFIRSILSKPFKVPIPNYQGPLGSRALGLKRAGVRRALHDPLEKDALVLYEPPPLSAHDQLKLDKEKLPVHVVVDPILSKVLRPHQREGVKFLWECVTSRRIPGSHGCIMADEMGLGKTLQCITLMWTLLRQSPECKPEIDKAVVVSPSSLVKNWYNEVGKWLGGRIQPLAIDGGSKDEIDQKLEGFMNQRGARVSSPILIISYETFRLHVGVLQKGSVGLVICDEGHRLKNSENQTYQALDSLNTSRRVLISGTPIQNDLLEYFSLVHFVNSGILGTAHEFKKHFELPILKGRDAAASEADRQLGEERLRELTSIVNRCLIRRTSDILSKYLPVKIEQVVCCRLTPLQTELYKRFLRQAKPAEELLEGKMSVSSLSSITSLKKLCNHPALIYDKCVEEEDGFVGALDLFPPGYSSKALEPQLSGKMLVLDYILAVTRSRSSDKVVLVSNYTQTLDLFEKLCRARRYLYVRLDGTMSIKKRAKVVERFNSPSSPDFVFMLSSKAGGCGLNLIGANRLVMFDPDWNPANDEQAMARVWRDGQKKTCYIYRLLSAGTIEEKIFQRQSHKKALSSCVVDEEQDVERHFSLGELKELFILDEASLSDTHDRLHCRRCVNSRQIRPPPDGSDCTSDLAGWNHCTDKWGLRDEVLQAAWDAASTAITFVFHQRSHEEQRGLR
# RAD52 DNA ctr – binds DNA, flagging false RAD52 inhibitor hits; shares compounds with RAD52 inh; Salmon sperm DNA/acridine orange FP displacement, DNA binding; AC50, µM; 1,000 compounds, 8% hits;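 active means fitted half-maximal concentration for signal loss at or below twice the highest dose tested, in every separate run, actives reach about 64 µM in these data; inconclusive means runs disagree, or flat partial signal loss, or poor fit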
# * = called active by the depositor; i = inactive; ? = inconclusive; nt = not tested or not shown. Most compounds without a hit are left out; they make up all but 2.6% or so of the library.
SMILES,MLL AF4-AF9 inh,GSIS activator,E-sel inducer,Ecoli rRNA inh,RAD52 inh,RAD54 inh,RAD52 DNA ctr
Cc1ccc2sc(N(CCCN(C)C)C(=O)c3ccc(S(=O)(=O)N(C)C4CCCCC4)cc3)nc2c1C,12,-1,nt,-62,61*,9,i
Cc1ccc(C)c(OCC(O)CN2CCN(CCN3C(=O)c4cccc5cccc(c45)C3=O)CC2)c1 (stereo unspecified),9,-29,0,nt,99*,nt,i
CN1CCN(c2nc3cc(C(F)(F)F)ccc3n3cccc23)CC1,14,nt,1,nt,67*,40,i
C[C@@H]1CN([C@H](C)CO)C(=O)c2cccc(NC(=O)C3CCOCC3)c2O[C@@H]1CN(C)Cc1ccc2c(c1)OCO2,-1,7,nt,-1,-12,3,nt
CCN1CCN(CCNC(=O)c2ccc3nc(-c4cccc(C)c4)c(-c4cccc(C)c4)nc3c2)CC1,28*,20,3,-57,68*,9,i
CCCNC(=O)N[C@@H]1CC[C@@H](CCn2cc(-c3cccc(F)c3)nn2)O[C@@H]1CO,-2,9,0,1,-6,-1,nt
COc1ccc2c3c(n(C)c2c1)[C@@H](CO)N(C(=O)C1CCCC1)CC31CN(C)C1,9,5,0,2,2,nt,nt
Cc1ccc(S(=O)(=O)N(C)C)cc1NC(=O)CN1C(=O)NC2(CCCCCC2)C1=O,3,-9,0,4,-10,-11,nt
COc1ccc(-c2nc3ccccc3c(=O)n2CCCN2CCOCC2)cc1,2,8,nt,12,3,-16,nt
CC1(C)Cc2c(c(N3CCCC3)nc3sc4c(N5CCN(CCO)CC5)ncnc4c23)CO1,2,27,nt,-21,58*,25,i
CCCCCCCCCCCCC/C=C/[C@@H](O)[C@@H](N)CO,-13,nt,?,nt,55*,8,i
Cc1cccc(S(=O)(=O)N[C@H]2CC[C@@H](CCNC(=O)CCN3CCCCC3)O[C@@H]2CO)c1,-1,16,0,2,-2,4,nt
CCN(CC)CCCN(Cc1cc2cc3c(cc2[nH]c1=O)OCO3)C(=S)NCCCN(C)C,0,nt,2,19,90*,15,i
COCC(=O)N[C@@H]1C=C[C@@H](CC(=O)N2CCCCC2)O[C@H]1CO,-1,nt,nt,nt,-5,11,nt
CN(C)CCNC(=O)c1cccc(-c2cnc3c(NC=O)cc(/C=C/c4ccccc4)cn23)c1,34*,16,0,8,80*,18,i
CN1CCN(C2CCN(c3ccc(Nc4nnc(Cl)c(Nc5ccccc5S(C)(=O)=O)n4)c(OC(CF)CF)c3)CC2)CC1,nt,-3,1,-2,51*,2,i
Clc1ccc(-n2nnnc2SCc2cn3ccccc3n2)cc1,nt,nt,nt,nt,nt,-5,nt
CCOC(=O)CCc1c(C)nc(SCc2ccc(C(=O)O)cc2)c(C#N)c1C,-9,-4,-1,-13,96*,2,i
C[C@@H]1CN([C@@H](C)CO)C(=O)c2cccc(NC(=O)C3CC3)c2O[C@@H]1CN(C)CC1CCCCC1,-4,11,0,4,-11,5,nt
CN(C)CCCNc1nc2cc(-c3cnn(Cc4ccccc4)c3)sc2c(=O)n1C,4,-5,1,0,59*,48,i
O=C(CSc1nc2ccccc2[nH]1)Nc1nc(-c2cccc(Br)c2)cs1,1,nt,-1,-19,-32,nt,nt
COc1cccc(/C=C2/Sc3ccc(C(=O)NCCN4CCCC4)cc3NC2=O)c1,37*,9,nt,-30,92*,41,i
O=C(CCn1nc(-c2ccc(Cl)cc2)ccc1=O)NCCCN1CCCCCC1,nt,-15,nt,0,63*,-18,i
CCN(CC)CCCN(C(=O)c1ccc(Br)cc1)c1nc(-c2ccc(OC)cc2)cs1,31*,3,0,-51,57*,23,i
Cc1ccc2nc(N(CCCN(C)C)C(=O)c3ccc(S(=O)(=O)N4CCc5ccccc5C4)cc3)sc2c1,5,2,3,2,74*,-5,i
C[C@@H]1CN([C@@H](C)CO)C(=O)c2cccc(NC(=O)NC3CCCCC3)c2O[C@@H]1CN(C)C(=O)Nc1ccccc1,2,-3,nt,1,5,4,nt
